According to paper PMC3778312 (British Journal of Cancer, 2013):

What was measured:
[1] = Phase 1 safety monitoring of PX-866 with docetaxel; format: in vivo, human
How it was run: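 Open-label dose escalation in cohorts of 6–9 patients at 4, 6 or 8 mg oral daily test compound plus docetaxel 75 mg m−2 IV every 21 days, with dexamethasone premedication. All patients receiving ≥1 dose had vital signs, labs and exams; AEs were graded by NCI CTCAE v4.02. DLTs included related grade ≥3 events, febrile grade 3/4 neutropenia, platelets <25 000 per μl and ANC <500 per μl for >7 days.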

[2] = Docetaxel plasma pharmacokinetics in patients; format: in vivo; settings: human
NSCLC = settings: ref Roberts et al, 2004, Horstmann et al, 2005, Schuette et al; cited from earlier work
[3] = plasma, intravenous, 75 mg m^-2

CC(=O)O[C@@]12CO[C@@H]1C[C@H](O)[C@@]1(C)C(=O)[C@H](O)C3=C(C)[C@@H](OC(=O)[C@H](O)[C@@H](NC(=O)OC(C)(C)C)c4ccccc4)C[C@@](O)([C@@H](OC(=O)c4ccccc4)[C@H]21)C3(C)C [docetaxel]
patients requiring docetaxel dose reduction ([1]; 18 out of 43): 42% | SAE related to docetaxel: ataxia ([1]; PX-866 with docetaxel): 1 N | SAE related to docetaxel: febrile neutropenia ([1]; PX-866 with docetaxel): 1 N | SAE related to docetaxel: mental status changes ([1]; PX-866 with docetaxel): 1 N | SAE related to docetaxel: nausea ([1]; PX-866 with docetaxel): 2 N | SAE related to docetaxel: pneumonia ([1]; PX-866 with docetaxel): 1 N | SAE related to docetaxel: vomiting ([1]; PX-866 with docetaxel): 3 N | gastrointestinal disorders, docetaxel-related ([1]; PX-866 with docetaxel, 43 patients): 79.1% | Grade 3/4 AE related to docetaxel: anaemia ([1]; PX-866 with docetaxel, N=43): 2 N | Grade 3/4 AE related to docetaxel: diarrhoea ([1]; PX-866 with docetaxel, N=43): 3 N | Grade 3/4 AE related to docetaxel: leucopenia ([1]; PX-866 with docetaxel, N=43): 4 N | Grade 3/4 AE related to docetaxel: nausea ([1]; PX-866 with docetaxel, N=43): 2 N | Grade 3/4 AE related to docetaxel: vomiting ([1]; PX-866 with docetaxel, N=43): 3 N | patients in whom docetaxel was discontinued due to toxicity ([1]; after SD or better with combination, continued single-agent PX-866): eight | patients requiring docetaxel dose reduction due to neutropenia ([1]; of 18 with dose reduction): Fourteen | exposure in the presence of PX-866 ([2]; in vivo): not affected | AUC(0-t) ([2]; plasma, intravenous): 851 ng·h/mL | MRT inf ([2]; plasma, intravenous): 13.9 h | Tmax ([2]; plasma, intravenous): 0.19 h | Vd ([2]; plasma, intravenous): 2690 L | clearance ([2]; plasma, intravenous): 2570 mL/min | AUC(0-t) [2, 3]: 1200 ng·h/mL | MRT inf [2, 3]: 15.2 h | Tmax [2, 3]: 0.19 h | Vd [2, 3]: 2990 L | clearance [2, 3]: 2390 mL/min | AUC(0-inf) ([2]; plasma, intravenous, AUCINF, C2D1 (with PX-866), mean, N=35, plasma): 1110 ng·h/mL | Cmax ([2]; plasma, intravenous, Cmax, C2D1 (with PX-866), mean, N=35, plasma): 539 ng/mL | half-life ([2]; plasma, intravenous, Half-life, C2D1 (with PX-866), mean, N=35, plasma): 13.1 h | PR rate, second-line docetaxel in NSCLC (NSCLC): 13% | PR−SD rate, second-line docetaxel in NSCLC (NSCLC): 50%
